Results from ChEMBL document CHEMBL2029264, “Indole-based fibrates as potential hypolipidemic and antiobesity agents” (J Med Chem, 2012).
The source made the active and inactive calls. The calls are words filed in the database; no cut-off is given here.

Assays:
[1] = system: Rattus norvegicus; assay: Antihyperlipidemic activity in Triton WR-1339-induced hyperlipidemic rat assessed as increase in LCAT enzyme level at 100 mg/kg, po; format: functional
Outline: (§1)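 Triton WR-1339 given to rats to induce hyperlipidemia; oral dosing. Plasma TC, PL, TG in mg/dL; PHLA as […]/h/mL plasma. Mean ± SD of six rats; Triton group compared with control, Triton plus dosed group compared with Triton group.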

[2] = system: Rattus norvegicus; assay: Antihyperlipidemic activity in Triton WR-1339-induced hyperlipidemic rat assessed as decrease in plasma triglyceride level at 50 mg/kg, po; format: functional
Outline: (§2)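 Separate set of Triton WR-1339-induced hyperlipidemic rats, oral doses of 50, 100 and 150 mg/kg. Plasma TC, PL, TG in mg/dL; PHLA as […]/h/mL plasma. Mean ± SD of six rats versus Triton group.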

[3] = system: Rattus norvegicus; assay: Antihyperlipidemic activity in HFD-induced hyperlipidemic Charles Foster rat assessed as decrease in liver phospholipid level at 100 mg/kg, po administered for 4 weeks relative to control; format: functional; design: scale not given: the % may be the effect or the level left
Outline: (§3)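 Adult male Charles Foster rats (200−225 g), high-fat diet 4 weeks, then diet plus daily dosing 4 more weeks; overnight fast, sacrifice, liver washed in cold 0.15 M KCl and held at 4 °C. Lipids extracted from liver homogenate in CHCl3/CH3OH (2:1 v/v), TC, PL and TG read in mg/g; pooled data from 6 rats/group, mean ± SD.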

[4] = system: Rattus norvegicus; assay: Antiobesity activity in HFD-induced hyperlipidemic Charles Foster rat assessed as decrease in mesenteric fat-pad at 100 mg/kg, po administered for 4 weeks; format: functional, organism-based; design: dose 100 mg/kg
Outline: (§4)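 Adult male Charles Foster rats given high-fat or normal diet 4 weeks, then diet plus vehicle or daily dosing 4 more weeks, sacrificed at week 8. Body weight gain, food intake, food efficiency ratio (weight gain/food intake over the period), and mesenteric, gonadal, inguinal and perirenal fat-pad weights recorded; mean ± SD, n = 6.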

[5] = system: Rattus norvegicus; assay: Antihyperlipidemic activity in HFD-induced hyperlipidemic Charles Foster rat assessed as increase in serum LCAT enzyme level at 100 mg/kg, po administered for 4 weeks relative to control; format: functional
Outline: (§5)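 Male Charles Foster rats (200−225 g): high-fat diet 4 weeks, then diet plus daily dosing 4 weeks. Overnight fast, retro-orbital blood in EDTA (3 mg/mL blood), centrifuged to serum. TC, PL, TG in mg/dL; LCAT as nmol cholesterol released/h/L plasma. Mean ± SD; dosed groups compared with high-fat group, P by significance levels.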

[6] = system: Rattus norvegicus; assay: Antihyperlipidemic activity in HFD-induced hyperlipidemic Charles Foster rat assessed as increase in plasma HDL-triglyceride level at 100 mg/kg, po administered for 4 weeks relative to control; format: functional
Outline: (§6)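 After 4 weeks high-fat feeding plus 4 weeks daily dosing, overnight fast, retro-orbital blood into EDTA tubes. Serum split into VLDL, LDL and HDL by polyanionic precipitation; each fraction assayed for TC, PL, TG and apoprotein (mg/dL plasma). Pooled data from 6 rats/group, mean ± SD, dosed groups compared with high-fat group.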

[7] = system: Rattus norvegicus; assay: Antihyperlipidemic activity in HFD-induced hyperlipidemic Charles Foster rat assessed as increase in cholic acid excretion in feces at 100 mg/kg/day, po administered for 4 weeks measured after 30 days relative to control; format: functional
Outline: (§7)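 Rats fed high-fat diet 4 weeks, then diet plus daily dosing 4 weeks. Cholic and deoxycholic acid excreted in feces measured; dosed groups compared with high-fat group, control compared with high-fat group.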

[8] = system: Rattus norvegicus; assay: Antihyperlipidemic activity in HFD-induced hyperlipidemic Charles Foster rat assessed as decrease in liver triglyceride level at 100 mg/kg, po administered for 4 weeks relative to control; format: functional; design: scale not given: the % may be the effect or the level left; outline: as §3
[9] = system: Rattus norvegicus; assay: Antihyperlipidemic activity in HFD-induced hyperlipidemic Charles Foster rat assessed as decrease in plasma LDL-apoprotein level at 100 mg/kg, po administered for 4 weeks relative to control; format: functional; design: scale not given: the % may be the effect or the level left; outline: as §6
[10] = system: Rattus norvegicus; assay: Antiobesity activity in HFD-induced hyperlipidemic Charles Foster rat assessed as decrease in body weight at 100 mg/kg, po administered for 4 weeks; format: functional, organism-based; design: dose 100 mg/kg; outline: as §4
[11] = system: Rattus norvegicus; assay: Antiobesity activity in HFD-induced hyperlipidemic Charles Foster rat assessed as decrease in gonadal fat-pad at 100 mg/kg, po administered for 4 weeks; format: functional, organism-based; design: dose 100 mg/kg; outline: as §4
[12] = system: Rattus norvegicus; assay: Antihyperlipidemic activity in HFD-induced hyperlipidemic Charles Foster rat assessed as decrease in plasma VLDL-triglyceride level at 100 mg/kg, po administered for 4 weeks relative to control; format: functional; design: scale not given: the % may be the effect or the level left; outline: as §6
[13] = system: Rattus norvegicus; assay: Antihyperlipidemic activity in HFD-induced hyperlipidemic Charles Foster rat assessed as decrease in serum triglyceride level at 100 mg/kg, po administered for 4 weeks relative to control; format: functional; design: scale not given: the % may be the effect or the level left; outline: as §5
[14] = system: Rattus norvegicus; assay: Antihyperlipidemic activity in Triton WR-1339-induced hyperlipidemic rat assessed as increase in PHLA enzyme level at 100 mg/kg, po; format: functional; outline: as §1
[15] = system: Rattus norvegicus; assay: Antihyperlipidemic activity in po dosed Triton WR-1339-induced hyperlipidemic rat assessed as increase in LCAT enzyme level; format: functional, organism-based; outline: as §1
[16] = system: Rattus norvegicus; assay: Antihyperlipidemic activity in Triton WR-1339-induced hyperlipidemic rat assessed as increase in LCAT enzyme level at 150 mg/kg, po; format: functional; outline: as §2
[17] = system: Rattus norvegicus; assay: Antihyperlipidemic activity in HFD-induced hyperlipidemic Charles Foster rat assessed as decrease in liver total cholesterol level at 100 mg/kg, po administered for 4 weeks relative to control; format: functional; design: scale not given: the % may be the effect or the level left; outline: as §3
[18] = system: Rattus norvegicus; assay: Antihyperlipidemic activity in HFD-induced hyperlipidemic Charles Foster rat assessed as decrease in plasma VLDL-phospholipid level at 100 mg/kg, po administered for 4 weeks relative to control; format: functional; design: scale not given: the % may be the effect or the level left; outline: as §6
[19] = system: Rattus norvegicus; assay: Antihyperlipidemic activity in po dosed Triton WR-1339-induced hyperlipidemic rat assessed as increase in PHLA; format: functional, organism-based; outline: as §1
[20] = system: Rattus norvegicus; assay: Antihyperlipidemic activity in po dosed Triton WR-1339-induced hyperlipidemic rat assessed as decrease in plasma total cholesterol level; format: functional, organism-based; outline: as §1
[21] = system: Rattus norvegicus; assay: Antihyperlipidemic activity in HFD-induced hyperlipidemic Charles Foster rat assessed as decrease in serum total cholesterol level at 100 mg/kg, po administered for 4 weeks relative to control; format: functional; design: scale not given: the % may be the effect or the level left; outline: as §5
[22] = system: Rattus norvegicus; assay: Antihyperlipidemic activity in HFD-induced hyperlipidemic Charles Foster rat assessed as decrease in macrovesicular steatosis at 100 mg/kg, po administered for 4 weeks by light microscopic analysis; format: functional, organism-based; design: dose 100 mg/kg
Outline: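 Rats on high-fat diet 4 weeks, then diet plus daily dosing for another 4 weeks before sacrifice. Liver sections 4 μm thick, stained with Ehrlich's hematoxylin and eosin, examined by light microscope for centrilobular macrovesicular steatosis.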

[23] = system: Rattus norvegicus; assay: Antihyperlipidemic activity in Triton WR-1339-induced hyperlipidemic rat assessed as decrease in plasma total cholesterol level at 50 mg/kg, po; format: functional; outline: as §2
[24] = system: Rattus norvegicus; assay: Antihyperlipidemic activity in Triton WR-1339-induced hyperlipidemic rat assessed as decrease in plasma total cholesterol level at 100 mg/kg, po relative to control; format: functional; design: scale not given: the % may be the effect or the level left; outline: as §1
[25] = system: Rattus norvegicus; assay: Antihyperlipidemic activity in HFD-induced hyperlipidemic Charles Foster rat assessed as increase in deoxycholic acid excretion in feces at 100 mg/kg/day, po administered for 4 weeks measured after 30 days relative to control; format: functional; outline: as §7
[26] = system: Rattus norvegicus; assay: Antihyperlipidemic activity in po dosed Triton WR-1339-induced hyperlipidemic rat assessed as decrease in plasma triglyceride level; format: functional, organism-based; outline: as §1
[27] = system: Rattus norvegicus; assay: Antihyperlipidemic activity in HFD-induced hyperlipidemic Charles Foster rat assessed as decrease in serum phospholipid level at 100 mg/kg, po administered for 4 weeks relative to control; format: functional; design: scale not given: the % may be the effect or the level left; outline: as §5

Structure (SMILES) | Activity [1] | Activity [2] | Activity [3] | Activity [4] | Activity [5] | Activity [6] | Activity [7] | Activity [8] | Activity [9] | Activity [10] | Activity [11] | Activity [12] | Activity [13] | percent increase [14] | Activity [15] | Activity [16] | Activity [17] | Activity [18] | Activity [19] | Activity [20] | also measured
CCOC(=O)C(C)Oc1ccc(C(c2cn(CC)c3ccccc23)c2cn(CC)c3ccccc23)cc1 (centres undefined) | 12 nmol/h/mL | 12 mg/dL | 28% | Active | 32% | 11% | 26% | 27% | 25% | Active | Active | 24% | 25% | 12% | Dose-dependent effect | 18 nmol/h/mL | 23% | 16% | Dose-dependent effect | Dose-dependent effect | Activity [21]: 25%; Activity [22]: Active; Activity [23]: 16 mg/dL; Activity [24]: 22%; Activity [25]: 28%; Activity [26]: Dose-dependent effect; Activity [27]: 24%
CCOC(=O)CCCOc1ccc(C(c2cn(C)c3ccccc23)c2cn(C)c3ccccc23)cc1 | 15 nmol/h/mL | 13 mg/dL | 23% | Active | 29% | 14% | 21% | 24% | 21% | Active | Active | 17% | 27% | 15% | Dose-dependent effect | 21 nmol/h/mL | 26% | 11% | Dose-dependent effect | Dose-dependent effect | Activity [21]: 28%; Activity [22]: Active; Activity [23]: 15 mg/dL; Activity [24]: 20%; Activity [25]: 31%; Activity [26]: Dose-dependent effect; Activity [27]: 25%
